Assay results collected from several papers.
Lines come from different studies, so protocols differ.
Target: Ephrin type-A receptor 1 (EPHA1, Homo sapiens, UniProt P21709)
One construct used (P21709 26-976): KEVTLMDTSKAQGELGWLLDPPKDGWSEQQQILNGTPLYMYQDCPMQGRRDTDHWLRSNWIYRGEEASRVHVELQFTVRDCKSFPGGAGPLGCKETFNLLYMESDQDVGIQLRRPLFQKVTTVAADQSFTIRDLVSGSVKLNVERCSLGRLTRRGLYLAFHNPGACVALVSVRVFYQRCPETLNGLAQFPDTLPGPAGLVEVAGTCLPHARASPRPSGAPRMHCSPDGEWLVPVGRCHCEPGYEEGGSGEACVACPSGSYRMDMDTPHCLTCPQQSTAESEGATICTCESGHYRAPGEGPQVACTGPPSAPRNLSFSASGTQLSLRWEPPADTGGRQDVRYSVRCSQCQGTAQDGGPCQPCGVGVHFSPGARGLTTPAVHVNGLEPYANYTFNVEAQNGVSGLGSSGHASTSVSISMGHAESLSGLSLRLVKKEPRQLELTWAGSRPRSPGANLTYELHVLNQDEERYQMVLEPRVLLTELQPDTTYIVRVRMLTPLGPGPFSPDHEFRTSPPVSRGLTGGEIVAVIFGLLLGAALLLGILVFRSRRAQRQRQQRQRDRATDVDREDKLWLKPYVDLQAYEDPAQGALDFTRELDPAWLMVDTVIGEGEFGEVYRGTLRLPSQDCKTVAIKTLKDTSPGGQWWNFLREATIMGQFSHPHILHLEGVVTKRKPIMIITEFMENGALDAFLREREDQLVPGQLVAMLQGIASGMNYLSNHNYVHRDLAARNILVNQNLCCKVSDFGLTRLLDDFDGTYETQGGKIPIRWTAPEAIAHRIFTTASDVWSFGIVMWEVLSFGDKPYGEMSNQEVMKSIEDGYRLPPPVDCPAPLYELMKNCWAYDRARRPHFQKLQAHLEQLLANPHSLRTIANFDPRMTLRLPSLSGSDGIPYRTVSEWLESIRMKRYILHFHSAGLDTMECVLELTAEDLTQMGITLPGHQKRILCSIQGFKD

SMILES	assay	conditions	endpoint	value
N#CCCc1ccc2c(c1)-c1[nH]c3ccc([N+](=O)[O-])cc3c1CC(=O)N2	cell-free assay	0.5 µM	remaining signal	91.7%
Cc1cnc(NC2CCOCC2)nc1-n1cnc(C(=O)NC(CN)c2cc(F)cc(Cl)c2)c1 (centres unmarked)	enzyme activity, inhibitor, radiometric	1 µM	remaining activity	99%
CN(C)C(=O)Cn1cc(-c2nc(C3(c4ccc(-c5cnc(N)nc5)cc4)CC3)no2)cn1	cell-free assay, competition with immobilised ligand	1 µM	remaining binding	100%
COc1cc2ncnc(Nc3ccc(Oc4ccccc4)cc3C)c2cc1OC	enzyme activity, inhibitor	1 µM	inhibition	11%
Cc1ccc(C(=O)Nc2ccc(CN3CCN(C)CC3)c(C(F)(F)F)c2)cc1C#Cc1cnc2cccnn12	cell-free assay	23.5 nM	remaining signal	55%
CCCOc1ccc(OC)c(F)c1C(=O)c1ccc(C(=O)N[C@@H]2CNC[C@H]2NC(=O)c2ccc3[nH]ncc3c2)cc1	enzyme activity, inhibitor	10 µM	remaining activity	85%
Cc1ccc(C(=O)NCc2ccsc2)cc1C#Cc1cn(C(C)C)c2ncnc(N)c12	enzyme activity, inhibitor	1 µM	activity vs control	45%
CNC(=O)c1cc2c(Oc3ccc(NC(=O)C4(C(=O)Nc5ccc(F)cc5)CC4)cc3)ccnc2cc1OC	enzyme activity, inhibitor, radiometric	1 µM	inhibition	90%
Nc1c(C(=O)NCc2ccc(C(=O)NCCCC3CCCCC3)cc2)cnn1-c1ccccc1	cell-free assay, competition with immobilised ligand	0.1 µM	remaining binding	100%
CCN(CC)CCNC(=O)c1c(C)[nH]c(/C=C2\C(=O)Nc3ccc(F)cc32)c1C	enzyme activity, inhibitor	0.3 µM	inhibition	1%
CO[C@@H](C)c1c(Nc2ccc([C@@H](N(C)C(=O)C3CCS(=O)(=O)CC3)C(F)(F)F)cc2)cnc2cc(Cl)nn12	cell-free assay, competition with immobilised ligand	1 µM	remaining binding	97%
CNC(=O)c1cc(Oc2ccc(NC(=O)Nc3ccc(Cl)c(C(F)(F)F)c3)cc2)ccn1	enzyme activity, inhibitor	10 µM	inhibition	94%
O=C(O)[C@@H]1[C@@H](Cn2nnc3ccccc3c2=O)CC[C@H]1C(=O)c1ccc(OCCC2CCOCC2)cc1	cell-free assay, competition with immobilised ligand	1 µM	remaining binding	100%
O=C(Nc1cnn(-c2csc(C(=O)NC3COC3)c2)c1)Nc1ccccc1Cl	enzyme activity, inhibitor	5 µM	remaining activity	99.1%
C[C@@H]1CN(c2cc(-c3nn(C)c4ccc(OC5(C)CC5)cc34)ncn2)C[C@H](C)O1	cell-free assay, competition with immobilised ligand	1 µM	remaining binding	100%
Cc1cc(NC(=O)c2cccc3cc(-c4cccc5[nH]nc(N)c45)ccc23)ccc1F	enzyme activity, inhibitor	0.1 µM	activity vs control	102%
Cc1ccc(Nc2nccc(N(C)c3ccc4c(C)n(C)nc4c3)n2)cc1S(N)(=O)=O	enzyme activity, inhibitor	10 µM	inhibition	85%
CC(C)(C)c1nc2c(s1)c1nc(N)ncc1c1ccc(NS(=O)(=O)c3c(F)cccc3F)c(F)c12	enzyme activity, inhibitor, radiometric	1 µM	remaining activity	94%
COc1ccc2c(c1)O[C@H](c1ccc(OC)c(OC)c1)C[C@@H]2NC(=O)C1(c2ccc3c(c2)OC(F)(F)O3)CC1	cell-free assay, competition with immobilised ligand	1 µM	remaining binding	88%
O=C1NC(=O)c2cc(Nc3ccc(F)cc3)c(Nc3ccc(F)cc3)cc21	cell-free assay	0.5 µM	remaining signal	97.4%
Cc1sc(C(=O)NC2COC2)cc1-n1cc(NC(=O)Nc2c(F)cccc2Cl)cn1	enzyme activity, inhibitor	10 µM	remaining activity	88.5%
CCCCNc1ncc2c(-c3ccc(F)cc3)nn(C[C@H]3CC[C@H](N)CC3)c2n1	target engagement in cells, inhibitor, chemoproteomics	20 mM	inhibition	> 97%
O=C(NCCCC1CCCCC1)c1ccc(CNC(=O)c2cnn(-c3ccccc3)c2C(F)(F)F)cc1	cell-free assay, competition with immobilised ligand	0.1 µM	remaining binding	100%
Oc1cccc(-c2nc(N3CCOCC3)c3oc4ncccc4c3n2)c1	cell-free assay	0.5 µM	remaining signal	87.8%
Cn1nc(C(=O)NCc2ccc(C(=O)O)cc2)cc1-c1ccc2[nH]ccc2c1	cell-free assay, competition with immobilised ligand	0.1 µM	remaining binding	95%
COc1cc(-c2cc(-c3ccc(N4CCNCC4)cc3)cnc2C)cc(OC)c1OC	enzyme activity, inhibitor	1 µM	inhibition	16%
